Assay results published in ChEMBL document CHEMBL4334451, “Natural Alkaloid Berberine Activity against Pseudomonas aeruginosa MexXY-Mediated Aminoglycoside Resistance: In Silico and in Vitro Studies” (J Nat Prod, 2019).
Calls of active or inactive are those of the source. No cut-off for these calls is given here.

Tests used:
[1] = target: T1, MexXY/OprM (Pseudomonas aeruginosa (strain ATCC 15692 / DSM 22644 / CIP 104116 / JCM14847 / LMG 12228 / 1C / PRS 101 / PAO1)) (UniProt Q51487+Q9ZNG9+Q9ZNG8); assay: Inhibition of MexXY/OPRM in Pseudomonas aeruginosa C104 assessed as reduction in bacterial resistance to tobramycin by measuring fold reduction in tobramycin MIC at 80 ug/ml incubated for 24 to 48 hrs by broth microdilution method; format: protein-complex assay
[2] = target: T1, MexXY/OprM (Pseudomonas aeruginosa (strain ATCC 15692 / DSM 22644 / CIP 104116 / JCM14847 / LMG 12228 / 1C / PRS 101 / PAO1)); assay: Inhibition of MexXY/OPRM in Pseudomonas aeruginosa PA14 assessed as reduction in bacterial resistance to tobramycin by measuring tobramycin MIC at 80 ug/ml incubated for 24 to 48 hrs by broth microdilution method (reference value: 0.125 ug/ml); format: protein-complex assay
Summary of the method: (§1)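 Broth microdilution per CLSI, with P. aeruginosa ATCC 27853 as reference strain, in 2-fold dilution series. Plates were incubated at 37°C and read for visible growth at 24 and 48 h. Berberine stock was in 50% DMSO/50% methanol, with final DMSO kept near 1%. Berberine was tested at 10–320 µg/ml, alone or at a fixed level with serial tobramycin.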

[3] = target: T1, MexXY/OprM (Pseudomonas aeruginosa (strain ATCC 15692 / DSM 22644 / CIP 104116 / JCM14847 / LMG 12228 / 1C / PRS 101 / PAO1)); assay: Inhibition of MexXY/OPRM in Pseudomonas aeruginosa C104 assessed as reduction in bacterial resistance to tobramycin by measuring tobramycin MIC at 80 ug/ml incubated for 24 to 48 hrs by broth microdilution method (reference value: 32 ug/ml); format: protein-complex assay
[4] = target: T1, MexXY/OprM (Pseudomonas aeruginosa (strain ATCC 15692 / DSM 22644 / CIP 104116 / JCM14847 / LMG 12228 / 1C / PRS 101 / PAO1)); assay: Inhibition of MexXY/OPRM in Pseudomonas aeruginosa C84 assessed as reduction in bacterial resistance to tobramycin by measuring fold reduction in tobramycin MIC at 80 ug/ml incubated for 24 to 48 hrs by broth microdilution method; format: protein-complex assay
Summary of the method: (§2)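 Tobramycin MIC by CLSI broth microdilution at 37°C, read at 24 and 48 h, with and without a fixed berberine concentration selected from checkerboard assays. Berberine stock was in 50% DMSO/50% methanol, final DMSO about 1%. A 2-fold decrease in tobramycin MIC was scored as synergy.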

[5] = target: T1, MexXY/OprM (Pseudomonas aeruginosa (strain ATCC 15692 / DSM 22644 / CIP 104116 / JCM14847 / LMG 12228 / 1C / PRS 101 / PAO1)); assay: Inhibition of MexXY/OPRM in Pseudomonas aeruginosa AR61 assessed as reduction in bacterial resistance to tobramycin by measuring tobramycin MIC at 80 ug/ml incubated for 24 to 48 hrs by broth microdilution method (reference value: 0.125 ug/ml); format: protein-complex assay
Erythrocyte = assay: Hemolytic activity in human RBC at 10 to 320 ug/ml incubated for 1 hr by spectrophotometry; format: ADME, cell-based
Summary of the method: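 Fresh heparinized human blood diluted in PBS pH 7.4, washed 3x, resuspended to ~20 vol%. Erythrocyte suspension mixed 1:1 with 1:2 serial berberine dilutions in PBS. PBS served as negative control, 0.2 vol% Triton X-100 as positive control.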

[6] = target: T1, MexXY/OprM (Pseudomonas aeruginosa (strain ATCC 15692 / DSM 22644 / CIP 104116 / JCM14847 / LMG 12228 / 1C / PRS 101 / PAO1)); assay: Inhibition of MexXY/OPRM in Pseudomonas aeruginosa C95 assessed as reduction in bacterial resistance to tobramycin by measuring increase in tobramycin-mediated bactericidal activity at 80 ug/ml in presence of 1XMIC to 2XMIC tobramycin measured after 2 hrs by Time-kill curve analysis; format: protein-complex assay
[7] = target: T1, MexXY/OprM (Pseudomonas aeruginosa (strain ATCC 15692 / DSM 22644 / CIP 104116 / JCM14847 / LMG 12228 / 1C / PRS 101 / PAO1)); assay: Inhibition of MexXY/OPRM in Pseudomonas aeruginosa C83 assessed as reduction in bacterial resistance to tobramycin by measuring tobramycin MIC at 80 ug/ml incubated for 24 to 48 hrs by broth microdilution method (reference value: 128 ug/ml); format: protein-complex assay
[8] = target: T1, MexXY/OprM (Pseudomonas aeruginosa (strain ATCC 15692 / DSM 22644 / CIP 104116 / JCM14847 / LMG 12228 / 1C / PRS 101 / PAO1)); assay: Inhibition of MexXY/OPRM in Pseudomonas aeruginosa C83 assessed as reduction in bacterial resistance to tobramycin by measuring fold reduction in tobramycin MIC at 80 ug/ml incubated for 24 to 48 hrs by broth microdilution method; format: protein-complex assay
[9] = target: T1, MexXY/OprM (Pseudomonas aeruginosa (strain ATCC 15692 / DSM 22644 / CIP 104116 / JCM14847 / LMG 12228 / 1C / PRS 101 / PAO1)); assay: Inhibition of MexXY/OPRM in Pseudomonas aeruginosa C25 assessed as reduction in bacterial resistance to tobramycin by measuring tobramycin MIC at 80 ug/ml incubated for 24 to 48 hrs by broth microdilution method (reference value: 16 ug/ml); format: protein-complex assay
[10] = target: T1, MexXY/OprM (Pseudomonas aeruginosa (strain ATCC 15692 / DSM 22644 / CIP 104116 / JCM14847 / LMG 12228 / 1C / PRS 101 / PAO1)); assay: Inhibition of MexXY/OPRM in Pseudomonas aeruginosa C103 assessed as bacterial growth up to 320 ug/ml incubated for 24 to 48 hrs by broth microdilution method; format: protein-complex assay
Summary of the method: (§3)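 Broth microdilution following CLSI guidelines, with P. aeruginosa ATCC 27853 as reference strain. Berberine was tested at 2-fold concentrations from 10 to 320 µg/ml, dissolved in 50% DMSO/50% methanol, with the top concentration set to keep final DMSO close to 1%. Plates were incubated at 37°C and read for visible growth at 24 and 48 h.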

[11] = target: T1, MexXY/OprM (Pseudomonas aeruginosa (strain ATCC 15692 / DSM 22644 / CIP 104116 / JCM14847 / LMG 12228 / 1C / PRS 101 / PAO1)); assay: Inhibition of MexXY/OPRM in Pseudomonas aeruginosa C73 assessed as reduction in bacterial resistance to tobramycin by measuring tobramycin MIC at 80 ug/ml incubated for 24 to 48 hrs by broth microdilution method (reference value: 128 ug/ml); format: protein-complex assay
[12] = target: T1, MexXY/OprM (Pseudomonas aeruginosa (strain ATCC 15692 / DSM 22644 / CIP 104116 / JCM14847 / LMG 12228 / 1C / PRS 101 / PAO1)); assay: Inhibition of MexXY/OPRM in Pseudomonas aeruginosa C104 assessed as bacterial growth up to 320 ug/ml incubated for 24 to 48 hrs by broth microdilution method; format: protein-complex assay; summary of the method: as §3
[13] = target: T1, MexXY/OprM (Pseudomonas aeruginosa (strain ATCC 15692 / DSM 22644 / CIP 104116 / JCM14847 / LMG 12228 / 1C / PRS 101 / PAO1)); assay: Inhibition of MexXY/OPRM in Pseudomonas aeruginosa C61 assessed as reduction in bacterial resistance to tobramycin by measuring fold reduction in tobramycin MIC at 80 ug/ml incubated for 24 to 48 hrs by broth microdilution method; format: protein-complex assay
[14] = target: T1, MexXY/OprM (Pseudomonas aeruginosa (strain ATCC 15692 / DSM 22644 / CIP 104116 / JCM14847 / LMG 12228 / 1C / PRS 101 / PAO1)); assay: Inhibition of MexXY/OPRM in Pseudomonas aeruginosa C89 assessed as reduction in bacterial resistance to tobramycin by measuring fold reduction in tobramycin MIC at 80 ug/ml incubated for 24 to 48 hrs by broth microdilution method; format: protein-complex assay; summary of the method: as §2
[15] = target: T1, MexXY/OprM (Pseudomonas aeruginosa (strain ATCC 15692 / DSM 22644 / CIP 104116 / JCM14847 / LMG 12228 / 1C / PRS 101 / PAO1)); assay: Inhibition of MexXY/OPRM in Pseudomonas aeruginosa C86 assessed as reduction in bacterial resistance to tobramycin by measuring tobramycin MIC at 80 ug/ml incubated for 24 to 48 hrs by broth microdilution method (reference value: 128 ug/ml); format: protein-complex assay; summary of the method: as §1
[16] = target: T1, MexXY/OprM (Pseudomonas aeruginosa (strain ATCC 15692 / DSM 22644 / CIP 104116 / JCM14847 / LMG 12228 / 1C / PRS 101 / PAO1)); assay: Inhibition of MexXY/OPRM in Pseudomonas aeruginosa C60 assessed as reduction in bacterial resistance to tobramycin by measuring fold reduction in tobramycin MIC at 80 ug/ml incubated for 24 to 48 hrs by broth microdilution method; format: protein-complex assay
[17] = target: T1, MexXY/OprM (Pseudomonas aeruginosa (strain ATCC 15692 / DSM 22644 / CIP 104116 / JCM14847 / LMG 12228 / 1C / PRS 101 / PAO1)); assay: Inhibition of MexXY/OPRM in Pseudomonas aeruginosa C30 assessed as bacterial growth up to 320 ug/ml incubated for 24 to 48 hrs by broth microdilution method; format: protein-complex assay; summary of the method: as §3
[18] = target: T1, MexXY/OprM (Pseudomonas aeruginosa (strain ATCC 15692 / DSM 22644 / CIP 104116 / JCM14847 / LMG 12228 / 1C / PRS 101 / PAO1)); assay: Inhibition of MexXY/OPRM in Pseudomonas aeruginosa C93 assessed as reduction in bacterial resistance to tobramycin by measuring tobramycin MIC at 80 ug/ml incubated for 24 to 48 hrs by broth microdilution method (reference value: >128 ug/ml); format: protein-complex assay; summary of the method: as §1
[19] = target: T1, MexXY/OprM (Pseudomonas aeruginosa (strain ATCC 15692 / DSM 22644 / CIP 104116 / JCM14847 / LMG 12228 / 1C / PRS 101 / PAO1)); assay: Inhibition of MexXY/OPRM in Pseudomonas aeruginosa C93 assessed as bacterial growth up to 320 ug/ml incubated for 24 to 48 hrs by broth microdilution method; format: protein-complex assay; summary of the method: as §1
[20] = target: T1, MexXY/OprM (Pseudomonas aeruginosa (strain ATCC 15692 / DSM 22644 / CIP 104116 / JCM14847 / LMG 12228 / 1C / PRS 101 / PAO1)); assay: Inhibition of MexXY/OPRM in Pseudomonas aeruginosa C98 assessed as bacterial growth up to 320 ug/ml incubated for 24 to 48 hrs by broth microdilution method; format: protein-complex assay; summary of the method: as §1
[21] = target: T1, MexXY/OprM (Pseudomonas aeruginosa (strain ATCC 15692 / DSM 22644 / CIP 104116 / JCM14847 / LMG 12228 / 1C / PRS 101 / PAO1)); assay: Inhibition of MexXY/OPRM in Pseudomonas aeruginosa C95 assessed as reduction in bacterial resistance to tobramycin by measuring log reduction in colony forming unit at 80 ug/ml in presence of 1XMIC to 2XMIC tobramycin measured after 24 hrs by Time-kill curve analysis; format: protein-complex assay

COc1ccc2cc3[n+](cc2c1OC)CCc1cc2c(cc1-3)OCO2 [BERBERINE]
fold change (FC) [1]: > 2
MIC [2]: 0.125 µg/mL
MIC [3]: 8 µg/mL
fold change (FC) [4]: > 2
MIC [5]: 0.125 µg/mL
Activity (Erythrocyte): Non-Toxic
inhibition [6]: Active
MIC [7]: 32 µg/mL
fold change (FC) [8]: > 2
MIC [9]: 1 µg/mL
inhibition [10]: inactive
MIC [11]: 64 µg/mL
inhibition [12]: inactive
fold change (FC) [13]: > 2
fold change (FC) [14]: > 2
MIC [15]: 16 µg/mL
fold change (FC) [16]: > 2
inhibition [17]: inactive
MIC [18]: 64 µg/mL
inhibition [19]: inactive
inhibition [20]: inactive
Activity [21]: 2 log10CFU
